What was measured:
KB [1] = assay: Concentration required to inhibit tumor cell growth in KB-8-5 cells; assay type: functional, cell-based, Homo sapiens
Outline: (§1)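 Cytotoxicity was measured in paclitaxel-sensitive KB-3-1 cells and in KB-8-5 and KB-V1 cells, which express moderate and high P-glycoprotein respectively. Result is the average IC50 (nM) ± SEM; SEM is omitted where it is below 10% of the average.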

KB [2] = assay: Concentration required to inhibit tumor cell growth in KB-V1 cells; assay type: functional, cell-based; conditions: Homo sapiens; outline: as §1
[3] = Concentration required to inhibit tumor cell growth in KB-3-1 cells; assay type: functional, cell-based, Homo sapiens; outline: as §1
Tubulin beta-1 chain = Tubulin beta-1 chain (Homo sapiens, UniProt Q9H4B7); assay: Percent inhibition of tubulin polymerization at 0.3 uM concentration; assay type: functional
Sequence of Tubulin beta-1 chain (Q9H4B7 whole entry): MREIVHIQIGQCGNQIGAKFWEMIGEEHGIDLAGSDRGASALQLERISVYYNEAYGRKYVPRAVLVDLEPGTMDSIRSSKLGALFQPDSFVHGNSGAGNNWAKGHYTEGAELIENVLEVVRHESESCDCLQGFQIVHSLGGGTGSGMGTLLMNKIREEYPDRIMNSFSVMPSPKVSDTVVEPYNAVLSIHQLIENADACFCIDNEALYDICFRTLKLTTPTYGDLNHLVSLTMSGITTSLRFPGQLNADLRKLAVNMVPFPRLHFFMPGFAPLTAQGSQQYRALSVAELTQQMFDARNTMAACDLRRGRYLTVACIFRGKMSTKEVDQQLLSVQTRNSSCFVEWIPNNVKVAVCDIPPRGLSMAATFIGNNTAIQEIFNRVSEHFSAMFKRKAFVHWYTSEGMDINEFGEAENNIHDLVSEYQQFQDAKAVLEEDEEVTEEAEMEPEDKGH

IC50 (KB [1]; kb)	Structure (SMILES)	IC50 (KB [1]; Homo sapiens, KB)	IC50 (KB [2])	IC50 ([3]; Homo sapiens, KB 3-1)	inhibition (Tubulin beta-1 chain)	IC50 ([3]; kb 3-1)
	CS[C@@H](C(=O)N[C@H](C(=O)N(C)[C@H](/C=C(\C)C(=O)O)C(C)C)C(C)(C)C)C(C)(C)c1ccccc1	1150 nM	> 6000 nM	691 nM	79%	
	CN[C@@H](Cc1ccccc1)C(=O)N[C@H](C(=O)N(C)[C@H](/C=C(\C)C(=O)O)C(C)C)C(C)(C)C	646 nM	> 3000 nM	603 nM	66%	
	CN[C@H](C(=O)N[C@H](C(=O)N(C)[C@H](/C=C(\C)C(=O)O)C(C)C)C(C)(C)C)C1(c2ccccc2)CCCC1	63 nM	2660 nM	59 nM	77%	
550 nM	C/C(=C\[C@H](C(C)C)N(C)C(=O)[C@@H](NC(=O)[C@@H](N)C(C)(C)c1ccccc1)C(C)(C)C)C(=O)O (stereo in doubt; 20) [listing 1 of 2 here]		> 3000 nM			427 nM
	CN[C@H](C(=O)N[C@H](C(=O)N(C)[C@H](C[C@H](C)C(=O)O)C(C)C)C(C)(C)C)C(C)(C)c1ccccc1	69 nM	> 3000 nM	48 nM	74%	
	CN[C@H](C(=O)N[C@H](C(=O)N(C)[C@H](/C=C(\C)C(=O)O)C(C)C)C(C)(C)C)C1(c2ccccc2)CCCCC1	363 nM	> 3000 nM	204 nM	5%	
	C/C(=C\[C@H](C(C)C)N(C)C(=O)[C@@H](NC(=O)[C@@H](C(C)(C)c1ccccc1)S(C)(=O)=O)C(C)(C)C)C(=O)O	2110 nM	> 3000 nM	1750 nM	80%	
	C/C(=C\[C@H](C(C)C)N(C)C(=O)[C@@H](NC(=O)[C@@H](O)C(C)(C)c1ccccc1)C(C)(C)C)C(=O)O	> 3000 nM	> 3000 nM	> 3000 nM	21%	
	C/C(=C\[C@H](C(C)C)N(C)C(=O)[C@@H](NC(=O)[C@@H](NCCO)C(C)(C)c1ccccc1)C(C)(C)C)C(=O)O	616 nM	> 3000 nM	183 nM	90%	
	CO[C@H](C(=O)N[C@H](C(=O)N(C)[C@H](/C=C(\C)C(=O)O)C(C)C)C(C)(C)C)C(C)(C)c1ccccc1	1230 nM	> 3000 nM	1420 nM	54%	
	C/C(=C\[C@H](C(C)C)N(C)C(=O)[C@@H](NC(=O)CC(C)(C)c1ccccc1)C(C)(C)C)C(=O)O	> 3000 nM	> 3000 nM	> 3000 nM	21%	
	CNCC(=O)N[C@H](C(=O)N[C@H](C(=O)N(C)[C@H](/C=C(\C)C(=O)O)C(C)C)C(C)(C)C)C(C)(C)c1ccccc1	2120 nM	> 3000 nM	1400 nM	4%	
	CCN[C@H](C(=O)N[C@H](C(=O)N(C)[C@H](/C=C(\C)C(=O)O)C(C)C)C(C)(C)C)C(C)(C)c1ccccc1	2.4 nM	114 nM	1.6 nM	96%	
	CCCCCCCCOC(=O)/C(C)=C/[C@H](C(C)C)N(C)C(=O)[C@@H](NC(=O)[C@@H](NC)C(C)(C)c1ccccc1)C(C)(C)C	1630 nM	> 3000 nM	150 nM	26%	
	C/C(=C\[C@H](C(C)C)N(C)C(=O)[C@@H](NC(=O)[C@H](Cc1ccccc1)C(C)(C)c1ccccc1)C(C)(C)C)C(=O)O	2240 nM	> 6000 nM	1690 nM	46%	
	CN[C@H](C(=O)N[C@@H](Cc1ccccc1)C(=O)N(C)[C@H](/C=C(\C)C(=O)O)C(C)C)C(C)(C)c1ccccc1	2400 nM	> 3000 nM	1320 nM	40%	
	CN[C@H](C(=O)N[C@H](C(=O)N(C)[C@H](/C=C(\C)C(=O)NO)C(C)C)C(C)(C)C)C(C)(C)c1ccccc1	227 nM	> 3000 nM	39 nM	75%	
	CS[C@H](C(=O)N[C@H](C(=O)N(C)[C@H](/C=C(\C)C(=O)O)C(C)C)C(C)(C)C)C(C)(C)c1ccccc1	1150 nM	> 6000 nM	691 nM	79%	
	CN[C@H](C(=O)N[C@H](C(=O)N(C)[C@H](/C=C(\C)C(=O)O)C(C)C)C(C)(C)C)C(C)(C)c1ccc(-c2ccccc2)cc1	6.8 nM	177 nM	3.2 nM	86%	
	CNC(=O)CN[C@H](C(=O)N[C@H](C(=O)N(C)[C@H](/C=C(\C)C(=O)O)C(C)C)C(C)(C)C)C(C)(C)c1ccccc1	> 3000 nM	> 3000 nM	> 3000 nM	0%	
	CCCCCC(C)(C)[C@H](NC)C(=O)N[C@H](C(=O)N(C)[C@H](/C=C(\C)C(=O)O)C(C)C)C(C)(C)C	19 nM	513 nM	9 nM	72%	
	C/C(=C\[C@H](C(C)C)N(C)C(=O)[C@@H](NC(=O)[C@@H](Cc1ccccc1)C(C)(C)c1ccccc1)C(C)(C)C)C(=O)O	2240 nM	> 6000 nM	1690 nM	46%	

IC50 (KB [1]; kb)	Structure (SMILES)	IC50 (KB [1]; Homo sapiens, KB)	IC50 (KB [2])	IC50 ([3]; Homo sapiens, KB 3-1)	inhibition (Tubulin beta-1 chain)	IC50 ([3]; kb 3-1)
	CN[C@H](C(=O)N[C@@H](C)C(=O)N(C)[C@H](/C=C(\C)C(=O)O)C(C)C)C(C)(C)c1ccccc1	902 nM	> 3000 nM	381 nM	8%	
	CN[C@H](C(=O)N[C@@H](C(=O)N(C)[C@H](/C=C(\C)C(=O)O)C(C)C)C(C)(C)C)C(C)(C)c1ccccc1	> 3000 nM	> 3000 nM	> 3000 nM	1%	
	CCC(CC)(c1ccccc1)[C@H](NC)C(=O)N[C@H](C(=O)N(C)[C@H](/C=C(\C)C(=O)O)C(C)C)C(C)(C)C	18 nM	479 nM	8.5 nM	86%	
	CN[C@H](C(=O)N[C@H](C(=O)N(C)[C@H](/C=C(\C)C(=O)O)C(C)C)C(C)(C)C)C(C)(C)O	293 nM	> 3000 nM	151 nM	40%	
	CN[C@H](C(=O)N[C@H](C(=O)N(C)[C@H](/C=C(\C)C(=O)O)C(C)C)C(C)(C)C)C(C)(C)C	180 nM	> 3000 nM	114 nM	43%	
	CC[C@@H](C(=O)N[C@H](C(=O)N(C)[C@H](/C=C(\C)C(=O)O)C(C)C)C(C)(C)C)C(C)(C)c1ccccc1	1200 nM	5250 nM	912 nM	54%	
	CN[C@H](C(=O)N[C@H](C(=O)N(C)[C@H](/C=C(\C)C(=O)O)C(C)C)C(C)(C)C)C(C)(C)Cc1ccccc1	6 nM	219 nM	3 nM	87%	
	CN[C@H](C(=O)N(C)[C@H](C(=O)N(C)[C@H](/C=C(\C)C(=O)O)C(C)C)C(C)(C)C)C(C)(C)c1ccccc1	> 3000 nM	> 3000 nM	> 3000 nM	4%	
	C=CC[C@@H](C(=O)N[C@H](C(=O)N(C)[C@H](/C=C(\C)C(=O)O)C(C)C)C(C)(C)C)C(C)(C)c1ccccc1	1200 nM	> 6000 nM	1150 nM	63%	
	CC[C@H](C(=O)N[C@H](C(=O)N(C)[C@H](/C=C(\C)C(=O)O)C(C)C)C(C)(C)C)C(C)(C)c1ccccc1	1200 nM	5250 nM	912 nM	54%	
	C/C(=C\[C@H](C(C)C)N(C)C(=O)[C@@H](NC(=O)[C@@H](NCC(=O)O)C(C)(C)c1ccccc1)C(C)(C)C)C(=O)O	> 3000 nM	> 3000 nM	> 3000 nM	35%	
	CN[C@H](C(=O)N[C@H](C(=O)N(C)[C@H](/C=C(\C)C(=O)NCc1ccc(-c2ccccc2)cc1)C(C)C)C(C)(C)C)C(C)(C)c1ccccc1	1680 nM	> 3000 nM	667 nM	11%	
	C=CC[C@H](C(=O)N[C@H](C(=O)N(C)[C@H](/C=C(\C)C(=O)O)C(C)C)C(C)(C)C)C(C)(C)c1ccccc1	1200 nM	> 6000 nM	1150 nM	63%	
	CN[C@H](C(=O)N[C@H](C(=O)N(C)[C@H](/C=C(\C)C(=O)O)C(C)C)C(C)(C)C)C1(c2ccccc2)CC1	57 nM	1660 nM	27 nM	99%	
	C/C(=C\[C@H](C(C)C)N(C)C(=O)[C@@H](NC(=O)[C@@H](N1CCCC1)C(C)(C)c1ccccc1)C(C)(C)C)C(=O)O	158 nM	> 3000 nM	75 nM	83%	
	CCC[C@H](NC(=O)[C@@H](NC)C(C)(C)c1ccccc1)C(=O)N(C)[C@H](/C=C(\C)C(=O)O)C(C)C	19 nM	575 nM	15 nM	51%	
	CN[C@H](C(=O)N[C@H](C(=O)N(C)[C@H](/C=C(\C)C(N)=O)C(C)C)C(C)(C)C)C(C)(C)c1ccccc1	162 nM	> 3000 nM	65 nM	72%	
	CN[C@H](C(=O)N[C@H](C(=O)N(C)[C@H](/C=C(\C)C(=O)O)Cc1ccccc1)C(C)(C)C)C(C)(C)c1ccccc1	1320 nM	> 3000 nM	479 nM	44%	
	CC[C@H](NC(=O)[C@@H](NC)C(C)(C)c1ccccc1)C(=O)N(C)[C@H](/C=C(\C)C(=O)O)C(C)C	70 nM	1060 nM	48 nM	73%	
	C/C(=C\[C@H](C(C)C)N(C)C(=O)[C@@H](NC(=O)[C@@H](N)C(C)(C)c1ccccc1)C(C)(C)C)C(=O)O (stereo in doubt; 20) [listing 2 of 2 here]				95%	
	CN[C@H](C(=O)N[C@H](C(=O)N(C)[C@H](/C=C(\C)C(=O)NCCc1ccccc1)C(C)C)C(C)(C)C)C(C)(C)c1ccccc1	226 nM	1770 nM	163 nM	72%	
	C/C(=C\[C@H](C(C)C)N(C)C(=O)[C@@H](NC(=O)[C@@H](N)C(C)(C)c1ccccc1)C(C)(C)C)C(=O)O (stereo in doubt; 63)				49%	

Reference: ChEMBL document CHEMBL1138753, “Synthesis and biological activity of analogues of the antimicrotubule agent N,beta,beta-trimethyl-L-phenylalanyl-N(1)-[(1S,2E)-3-carboxy-1-isopropylbut-2-enyl]- N(1),3-dimethyl-L-valinamide (HTI-286)” (J Med Chem, 2004)
